Test results: ChEMBL document CHEMBL1136939, “Fluorinated isatin derivatives. Part 2. New N-substituted 5-pyrrolidinylsulfonyl isatins as potential tools for molecular imaging of caspases in apoptosis” (J Med Chem, 2009)

How the values were obtained:
[1] = molecular target: T1, Caspase-7 (Homo sapiens, UniProt P55210); experiment: Inhibition of human recombinant caspase 7 assessed as accumulation of cleaved fluorogenic 7-amino-4-methylcoumarin after 10 mins
T1 sequence (P55210 whole entry): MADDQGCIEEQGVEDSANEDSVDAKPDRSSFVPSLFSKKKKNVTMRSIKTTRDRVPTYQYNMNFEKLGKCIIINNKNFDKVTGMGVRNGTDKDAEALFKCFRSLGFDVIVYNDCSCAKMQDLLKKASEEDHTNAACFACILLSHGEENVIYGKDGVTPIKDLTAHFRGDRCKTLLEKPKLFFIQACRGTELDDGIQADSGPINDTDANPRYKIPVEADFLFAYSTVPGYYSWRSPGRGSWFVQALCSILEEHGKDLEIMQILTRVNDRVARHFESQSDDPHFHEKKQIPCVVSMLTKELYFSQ
Summary of the method: (§1)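 Ac-DEVD-AMC substrate, 10 µM final. Enzyme at 0.5 units per assay is preincubated 10 min at 37 °C in reaction buffer with compound in DMSO at 5 pM–500 µM final. Substrate reacts a further 10 min. AMC fluorescence is read at 360/460 nm. IC50 by nonlinear regression, mean ± SD of three assays.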

[2] = molecular target: T2, Caspase-1 (Homo sapiens, UniProt P29466); experiment: Inhibition of human recombinant caspase 1 assessed as accumulation of cleaved fluorogenic 7-amino-4-methylcoumarin after 10 mins
T2 sequence (P29466 whole entry): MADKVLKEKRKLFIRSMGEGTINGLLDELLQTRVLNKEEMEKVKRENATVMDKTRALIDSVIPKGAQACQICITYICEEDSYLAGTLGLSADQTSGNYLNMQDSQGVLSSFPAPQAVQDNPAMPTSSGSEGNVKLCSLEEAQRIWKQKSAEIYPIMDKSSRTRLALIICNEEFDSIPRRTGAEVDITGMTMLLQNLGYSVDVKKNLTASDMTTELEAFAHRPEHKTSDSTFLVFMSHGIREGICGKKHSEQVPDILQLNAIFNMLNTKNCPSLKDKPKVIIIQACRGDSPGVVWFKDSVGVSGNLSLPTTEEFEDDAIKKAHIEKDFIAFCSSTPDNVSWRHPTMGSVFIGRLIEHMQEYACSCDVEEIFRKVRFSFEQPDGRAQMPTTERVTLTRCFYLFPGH
Summary of the method: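 Ac-YVAD-AMC substrate, 10 µM final. Enzyme at 0.5 units per assay is preincubated 10 min at 37 °C with compound in DMSO, single doses 5 pM–500 µM final. Substrate is then added and reacts 10 more min. AMC is read at ex 360/em 460 nm. IC50 comes from nonlinear regression, mean ± SD of three assays.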

[3] = molecular target: T3, Caspase-3 (Homo sapiens, UniProt P42574); experiment: Inhibition of human recombinant caspase 3 assessed as accumulation of cleaved fluorogenic 7-amino-4-methylcoumarin after 10 mins; summary of the method: as §1
T3 sequence (P42574 whole entry): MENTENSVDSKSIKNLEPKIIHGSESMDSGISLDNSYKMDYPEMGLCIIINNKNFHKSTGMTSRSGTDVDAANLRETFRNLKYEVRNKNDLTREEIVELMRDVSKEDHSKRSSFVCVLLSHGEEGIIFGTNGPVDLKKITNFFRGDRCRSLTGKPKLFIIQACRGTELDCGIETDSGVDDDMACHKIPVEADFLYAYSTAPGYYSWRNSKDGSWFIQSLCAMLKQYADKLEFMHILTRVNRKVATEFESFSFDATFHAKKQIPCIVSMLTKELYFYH

[4] = molecular target: T4, Caspase-6 (Homo sapiens, UniProt P55212); experiment: Inhibition of human recombinant caspase 6 assessed as accumulation of cleaved fluorogenic 7-amino-4-methylcoumarin after 10 mins
T4 sequence (P55212 whole entry): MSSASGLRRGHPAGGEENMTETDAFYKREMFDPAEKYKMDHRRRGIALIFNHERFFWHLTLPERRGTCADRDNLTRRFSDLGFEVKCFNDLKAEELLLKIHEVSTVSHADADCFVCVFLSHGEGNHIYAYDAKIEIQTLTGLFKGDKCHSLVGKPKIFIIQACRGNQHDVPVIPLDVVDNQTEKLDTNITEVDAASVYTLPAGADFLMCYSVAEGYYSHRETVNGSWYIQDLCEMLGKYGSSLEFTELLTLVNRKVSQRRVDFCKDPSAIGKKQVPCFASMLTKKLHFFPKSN
Summary of the method: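 Substrate Ac-VEID-AMC at 10 µM final, added after the enzyme (0.5 units per assay) has been preincubated 10 min at 37 °C with compound in DMSO at single doses of 5 pM–500 µM. Reaction runs 10 min, then AMC is read at ex 360, em 460 nm. IC50 by nonlinear regression; mean ± SD, n=3.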

SMILES | IC50 [1] [nM] | IC50 [2] [nM] | IC50 [3] [nM] | IC50 [4] [nM]
COC[C@@H]1CCCN1S(=O)(=O)c1ccc2c(c1)C(=O)C(=O)N2CC(F)(F)CBr | 1660 |  | 1880 | 
COC[C@@H]1CCCN1S(=O)(=O)c1ccc2c(c1)C(=O)C(=O)N2 |  | > 500000 |  | > 500000
C=CCN1C(=O)C(=O)c2cc(S(=O)(=O)N3CCC[C@H]3COC)ccc21 | 24 | > 500000 | 25 | > 500000
COC[C@@H]1CCCN1S(=O)(=O)c1ccc2c(c1)C(=O)C(=O)N2CCC1CO1 (stereo partly drawn) | 68 | > 500000 | 151 | > 500000
C=Cc1ccc(CN2C(=O)C(=O)c3cc(S(=O)(=O)N4CCC[C@H]4COC)ccc32)cc1 | 7.2 | > 500000 | 9.3 | > 500000
COC[C@@H]1CCCN1S(=O)(=O)c1ccc2c(c1)C(=O)C(=O)N2CCCCCCCCCC1CO1 (stereo partly drawn) | 61 | > 500000 | 23 | > 500000
CN1C(=O)C(=O)c2cc(S(=O)(=O)N3CCC[C@H]3COc3ccccc3)ccc21 | 304 | > 500000 | 2.4 | > 500000
COC[C@@H]1CCCN1S(=O)(=O)c1ccc2c(c1)C(=O)C(=O)N2Cc1ccc(OCC(O)CF)cc1 (stereo partly drawn) | 5 | > 500000 | 145 | > 500000
COC[C@@H]1CCCN1S(=O)(=O)c1ccc2c(c1)C(=O)C(=O)N2C[C@H](O)CO | 43 | > 500000 | 11 | > 500000
COC[C@@H]1CCCN1S(=O)(=O)c1ccc2c(c1)C(=O)C(=O)N2CCC(O)CO (stereo partly drawn) | 61 | > 500000 | 275 | > 500000

More lines, now with the values ahead:

IC50 [1] [nM] | IC50 [2] [nM] | IC50 [3] [nM] | IC50 [4] [nM] | SMILES
0.6 | > 500000 | 10 | > 500000 | C=CCOc1ccc(CN2C(=O)C(=O)c3cc(S(=O)(=O)N4CCC[C@H]4COC)ccc32)cc1
 | > 500000 |  | > 500000 | O=C1Nc2ccc(S(=O)(=O)N3CCC[C@H]3COc3ccccc3)cc2C1=O
2.4 | > 500000 | 42 | > 500000 | COC[C@@H]1CCCN1S(=O)(=O)c1ccc2c(c1)C(=O)C(=O)N2Cc1ccc(OCC2CO2)cc1 (stereo partly drawn)
349 | > 500000 | 19 | > 500000 | COC[C@@H]1CCCN1S(=O)(=O)c1ccc2c(c1)C(=O)C(=O)N2C[C@H](O)CF
1.9 | > 500000 | 6.6 | > 500000 | COC[C@@H]1CCCN1S(=O)(=O)c1ccc2c(c1)C(=O)C(=O)N2Cc1ccc(C2CO2)cc1 (stereo partly drawn)
7.6 | > 500000 | 80 | > 500000 | COC[C@@H]1CCCN1S(=O)(=O)c1ccc2c(c1)C(=O)C(=O)N2Cc1ccc(C(F)CO)cc1 (stereo partly drawn)
99 | > 500000 | 3.6 | > 500000 | COC[C@@H]1CCCN1S(=O)(=O)c1ccc2c(c1)C(=O)C(=O)N2CCC(O)CF (stereo partly drawn)
111 | > 500000 | 74 | > 500000 | C=CCCCCCCCCCN1C(=O)C(=O)c2cc(S(=O)(=O)N3CCC[C@H]3COC)ccc21
50 | > 500000 | 31 | > 500000 | C=CCCN1C(=O)C(=O)c2cc(S(=O)(=O)N3CCC[C@H]3COC)ccc21
16 | > 500000 | 43 | > 500000 | COC[C@@H]1CCCN1S(=O)(=O)c1ccc2c(c1)C(=O)C(=O)N2Cc1ccc(C(F)CBr)cc1 (stereo partly drawn)
9 | 3160 | 17 | > 500000 | COC[C@@H]1CCCN1S(=O)(=O)c1ccc2c(c1)C(=O)C(=O)N2C[C@H]1CO1
